Measurements as given in ChEMBL document CHEMBL2176912, “Diphenyl purine derivatives as peripherally selective cannabinoid receptor 1 antagonists” (J Med Chem, 2012).

Assays:
Cannabinoid receptor 1 [1] = biological target: T1, Cannabinoid receptor 1 (Homo sapiens, UniProt P21554); experiment: Antagonist activity at human CB1 receptor transfected in CHO-K1 cells co-expressing Galphaq16 assessed as intracellular calcium mobilization using Calcein-4 AM by fluorescence assay; type: functional, cell-based
How it was run: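 CHO-K1 cells engineered to coexpress human CB1 and Gαq16. Calcium flux read with fluorescent dye Calcein-4 AM on a plate reader. Antagonism measured as rightward shift of the CP55940 concentration–response curve. Ke = [ligand]/(DR−1), where DR is the ratio of CP55940 EC50 with and without test agent. Values are averages of 3–6 measurements.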

Cannabinoid receptor 2 = Cannabinoid receptor 2 (Homo sapiens, UniProt P34972); experiment: Displacement of [3H]CP55940 from human CB2 receptor expressed in CHO-K1 cells; type: cell-based
Cannabinoid receptor 1 [2] = biological target: T1, Cannabinoid receptor 1; experiment: Displacement of [3H]CP55940 from human CB1 receptor expressed in CHO-K1 cells; type: cell-based
CHO-K1 = experiment: Selectivity ratio of Ki for human CB2 receptor expressed in CHO-K1 cells to Ki for human CB1 receptor expressed in CHO-K1 cells
MDCK = experiment: Permeability from apical to basolateral side in dog MDCK cells expressing MDR-1 gene; type: ADME, cell-based, Canis lupus familiaris
How it was run: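 MDCK-mdr1 cells grown on Transwell-type filters for 4 days to confluence in DMEM/F12 with 10% FBS and antibiotics. Compound applied apically at 10 μM in HBSS with 25 mM D-glucose, HEPES-buffered to pH 7.4. Incubated 1 h at 37 °C; apical and basal samples quantified by LC-MS/MS (MRM). Averages of 2–3 measurements.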

Liver = experiment: Metabolic stability in human liver S9 fraction assessed as compound remaining after 120 mins; type: ADME, subcellular; conditions: s9, 2 h
How it was run: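 Pooled mixed-gender human hepatic S9 at 1 mg/mL. Compound at 10 μM final in 50 mM potassium phosphate pH 7.4 with 3 mM MgCl2 and NADPH regeneration (NADP 1 mM, glucose-6-phosphate 5 mM, G6PDH 1 unit/mL). Triplicates incubated 0, 15, 30, 60, 120 min, stopped with 3 vol acetonitrile, LC-MS/MS against matrix standard curves; percent remaining at 120 min.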

Plasma = experiment: Metabolic stability in human plasma assessed as compound remaining after 60 mins; type: ADME, cell-free; conditions: 1 h
How it was run: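 Pooled mixed-gender human plasma, 1 mL per sample at 37 °C. Compound at 10 μM final, sampled at 0, 30 and 60 min after 5 min preincubation. Reaction stopped with acetonitrile, LC-MS/MS quantitation; percent remaining at 60 min.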

Nucleic Acid [3] = experiment: Ratio of drug uptake in brain to plasma of Sprague-Dawley rat brain at 10 mg/kg, po after 480 mins; type: ADME, organism-based; design: dose 10 mg/kg, route oral; conditions: 8 h
How it was run: (§1)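 Male Sprague–Dawley rats, 8 weeks old, dosed orally at 10 mg/kg in food-grade corn oil; 3–4 animals per time point. Plasma and unperfused brain collected post dose. Brain homogenized in 50:50 ethanol/water; plasma and homogenate extracted with acetonitrile and centrifuged. Analysed by LC-MS/MS against standards prepared in blank matrix. Ratio taken from brain and plasma concentrations.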

Nucleic Acid [4] = experiment: Ratio of drug uptake in brain to plasma of Sprague-Dawley rat brain at 10 mg/kg, po after 240 mins; type: ADME, organism-based; design: dose 10 mg/kg, route oral; conditions: 4 h; how it was run: as §1
Nucleic Acid [5] = experiment: Ratio of drug uptake in brain to plasma of Sprague-Dawley rat brain at 10 mg/kg, po after 120 mins; type: ADME, organism-based; design: dose 10 mg/kg, route oral; conditions: 2 h; how it was run: as §1
Nucleic Acid [6] = experiment: Ratio of drug uptake in brain to plasma of Sprague-Dawley rat brain at 10 mg/kg, po after 60 mins; type: ADME, organism-based; design: dose 10 mg/kg, route oral; conditions: 1 h; how it was run: as §1
Nucleic Acid [7] = experiment: Ratio of drug uptake in brain to plasma of Sprague-Dawley rat brain at 10 mg/kg, po after 30 mins; type: ADME, organism-based; design: dose 10 mg/kg, route oral; conditions: 0.5 h; how it was run: as §1
[8] = Drug uptake in Sprague-Dawley rat brain at 10 mg/kg, po after 480 mins; type: ADME, organism-based; design: dose 10 mg/kg, route oral; conditions: read-out: Drug uptake
How it was run: (§2)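 Male Sprague–Dawley rats, 8 weeks old, given 10 mg/kg orally in food-grade corn oil. Three to four animals per time point. Plasma and unperfused brain collected at 0.5–8 h. Brain homogenized in 50:50 ethanol/water. Samples protein-precipitated with acetonitrile and analysed by LC-MS/MS on a C18 column against standards in blank matrix.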

[9] = Drug uptake in Sprague-Dawley rat brain at 10 mg/kg, po after 240 mins; type: ADME, organism-based; design: dose 10 mg/kg, route oral; conditions: read-out: Drug uptake; how it was run: as §2
[10] = Drug uptake in Sprague-Dawley rat brain at 10 mg/kg, po after 120 mins; type: ADME, organism-based; design: dose 10 mg/kg, route oral; conditions: read-out: Drug uptake; how it was run: as §2
[11] = Drug uptake in Sprague-Dawley rat brain at 10 mg/kg, po after 60 mins; type: ADME, organism-based; design: dose 10 mg/kg, route oral; conditions: read-out: Drug uptake; how it was run: as §2
[12] = Drug uptake in Sprague-Dawley rat brain at 10 mg/kg, po after 30 mins; type: ADME, organism-based; design: dose 10 mg/kg, route oral; conditions: read-out: Drug uptake; how it was run: as §2
[13] = Plasma concentration in Sprague-Dawley rat at 10 mg/kg, po after 240 mins; type: ADME, organism-based; design: dose 10 mg/kg, route oral; how it was run: as §2
[14] = Plasma concentration in Sprague-Dawley rat at 10 mg/kg, po after 120 mins; type: ADME, organism-based; design: dose 10 mg/kg, route oral; how it was run: as §2
[15] = Plasma concentration in Sprague-Dawley rat at 10 mg/kg, po after 60 mins; type: ADME, organism-based; design: dose 10 mg/kg, route oral; how it was run: as §2
[16] = Plasma concentration in Sprague-Dawley rat at 10 mg/kg, po after 30 mins; type: ADME, organism-based; design: dose 10 mg/kg, route oral; how it was run: as §2

T1 sequence (P21554 whole entry): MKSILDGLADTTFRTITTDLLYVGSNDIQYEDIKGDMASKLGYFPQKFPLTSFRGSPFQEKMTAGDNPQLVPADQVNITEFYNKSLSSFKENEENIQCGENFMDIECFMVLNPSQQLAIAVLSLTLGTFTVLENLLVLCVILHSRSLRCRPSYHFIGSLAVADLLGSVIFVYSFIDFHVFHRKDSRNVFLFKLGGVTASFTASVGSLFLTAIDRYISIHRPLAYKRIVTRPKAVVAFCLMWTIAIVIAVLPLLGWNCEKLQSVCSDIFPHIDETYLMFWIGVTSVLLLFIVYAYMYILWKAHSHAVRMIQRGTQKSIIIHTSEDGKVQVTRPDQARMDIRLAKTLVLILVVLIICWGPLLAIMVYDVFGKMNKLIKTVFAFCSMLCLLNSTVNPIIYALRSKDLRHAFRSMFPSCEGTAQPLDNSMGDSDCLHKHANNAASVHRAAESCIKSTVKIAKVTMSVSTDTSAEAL
Cannabinoid receptor 2, sequence (P34972 whole entry): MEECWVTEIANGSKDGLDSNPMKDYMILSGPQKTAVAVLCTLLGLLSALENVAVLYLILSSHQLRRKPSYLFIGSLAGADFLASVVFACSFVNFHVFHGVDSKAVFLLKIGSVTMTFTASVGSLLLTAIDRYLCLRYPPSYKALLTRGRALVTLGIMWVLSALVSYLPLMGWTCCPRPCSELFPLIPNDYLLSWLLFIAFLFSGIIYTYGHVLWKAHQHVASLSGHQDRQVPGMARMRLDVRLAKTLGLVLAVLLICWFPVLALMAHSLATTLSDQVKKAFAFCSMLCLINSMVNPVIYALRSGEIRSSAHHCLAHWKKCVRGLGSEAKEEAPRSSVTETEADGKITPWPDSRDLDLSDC

Row | SMILES | Ke (Cannabinoid receptor 1 [1]) | Ki (Cannabinoid receptor 2) | Ki (Cannabinoid receptor 1 [2]) | Ratio Ki (CHO-K1) | further results
1 | CC(=O)N1CCC[C@@H](Nc2ncnc3c2nc(-c2ccccc2Cl)n3-c2ccc(Cl)cc2)C1 | 920 nM |  |  |  | 
2 | CC(C)(C)OC(=O)NC1CCN(c2ncnc3c2nc(-c2ccccc2Cl)n3-c2ccc(Cl)cc2)CC1 | 11 nM | 1710 nM | 1.5 nM | 1140 | 
3 | Cc1c(C(=O)N2CCC(C(N)=O)(c3ccccc3)CC2)nn(-c2ccc(Cl)cc2Cl)c1-c1ccc(Cl)cc1 | 0.45 nM |  |  | 1600 | permeability (MDCK): 8%
4 | CCNC(=O)N1CCC[C@H](Nc2ncnc3c2nc(-c2ccccc2Cl)n3-c2ccc(Cl)cc2)C1 | 1150 nM |  |  |  | 
5 | CCCCNC(=O)NC1CCN(c2ncnc3c2nc(-c2ccccc2Cl)n3-c2ccc(Cl)cc2)CC1 |  | 1550 nM | 25 nM | 62 | 
6 | CCNC1(C(N)=O)CCN(c2ncnc3c2nc(-c2ccccc2Cl)n3-c2ccc(Cl)cc2)CC1 [OTENABANT] |  |  |  |  | permeability (MDCK): 40%
7 | NC(=O)C1(c2ccccc2)CCN(c2ncnc3c2nc(-c2ccccc2Cl)n3-c2ccc(Cl)cc2)CC1 | 9 nM | 5510 nM | 1.79 nM | 3080 | Stability (Liver): > 90%; Stability (Plasma): > 90%; permeability (MDCK): 6%
8 | CCCCNC(=O)N1CCC(Nc2ncnc3c2nc(-c2ccccc2Cl)n3-c2ccc(Cl)cc2)CC1 | 71 nM | > 20000 nM | 3340 nM |  | 
9 | O=C(NC1CCN(c2ncnc3c2nc(-c2ccccc2Cl)n3-c2ccc(Cl)cc2)CC1)C(F)(F)F | 3.2 nM |  |  |  | 
10 | CCNC(=O)N1CCC[C@@H](Nc2ncnc3c2nc(-c2ccccc2Cl)n3-c2ccc(Cl)cc2)C1 | 1500 nM |  |  |  | 
11 | CS(=O)(=O)N1CCC[C@H](Nc2ncnc3c2nc(-c2ccccc2Cl)n3-c2ccc(Cl)cc2)C1 | 6040 nM |  |  |  | 
12 | CC(C)(C)OC(=O)N1CCC(Nc2ncnc3c2nc(-c2ccccc2Cl)n3-c2ccc(Cl)cc2)CC1 | 92 nM | 14000 nM | 24 nM | 568 | 
13 | CC(C)NC(=O)NC1(c2ccccc2)CCN(c2ncnc3c2nc(-c2ccccc2Cl)n3-c2ccc(Cl)cc2)CC1 | 46 nM | 8950 nM | 337 nM | 27 | 
14 | CS(=O)(=O)NC1CCN(c2ncnc3c2nc(-c2ccccc2Cl)n3-c2ccc(Cl)cc2)CC1 |  | 1070 nM | 29 nM | 37 | 
15 | CCCCNC(=O)NC1(c2ccccc2)CCN(c2ncnc3c2nc(-c2ccccc2Cl)n3-c2ccc(Cl)cc2)CC1 |  | > 20000 nM | 269 nM |  | 
16 | CC(C)NC(=O)NC1CCN(c2ncnc3c2nc(-c2ccccc2Cl)n3-c2ccc(Cl)cc2)CC1 |  | 2450 nM | 14 nM | 175 | 
17 | CS(=O)(=O)N1CCC[C@@H](Nc2ncnc3c2nc(-c2ccccc2Cl)n3-c2ccc(Cl)cc2)C1 | 346 nM |  |  |  | 
18 | CC(C)(C)OC(=O)NC1(c2ccccc2)CCN(c2ncnc3c2nc(-c2ccccc2Cl)n3-c2ccc(Cl)cc2)CC1 |  | 13900 nM | 7.1 nM | 1960 | permeability (MDCK): < 1%
19 | CCNC(=O)NC1(c2ccccc2)CCN(c2ncnc3c2nc(-c2ccccc2Cl)n3-c2ccc(Cl)cc2)CC1 |  | 4640 nM | 195 nM | 24 | 
20 | CS(=O)(=O)NC1(c2ccccc2)CCN(c2ncnc3c2nc(-c2ccccc2Cl)n3-c2ccc(Cl)cc2)CC1 | 2.9 nM |  |  | 153 | BPR (Nucleic Acid [3]): 0.1; BPR (Nucleic Acid [4]): 0.11; BPR (Nucleic Acid [5]): 0.1; BPR (Nucleic Acid [6]): 0.08; BPR (Nucleic Acid [7]): 0.05; concentration at 8 h [8]: 89 ng/mL; concentration at 4 h [9]: 184 ng/mL; concentration at 2 h [10]: 122 ng/mL; concentration at 1 h [11]: 58 ng/mL; concentration at 0.5 h [12]: 38 ng/mL; concentration at 4 h [13]: 1650 ng/mL; concentration at 2 h [14]: 1190 ng/mL; concentration at 1 h [15]: 767 ng/mL; concentration at 0.5 h [16]: 752 ng/mL; Stability (Liver): > 90%; Stability (Plasma): > 90%; permeability (MDCK): < 1%
21 | CC(C)(C)NC(=O)NC1(c2ccccc2)CCN(c2ncnc3c2nc(-c2ccccc2Cl)n3-c2ccc(Cl)cc2)CC1 |  | 20000 nM | 25.5 nM | 784 | Stability (Liver): 43%; Stability (Plasma): > 90%; permeability (MDCK): < 1%
22 | O=C(NC1CCN(c2ncnc3c2nc(-c2ccccc2Cl)n3-c2ccc(Cl)cc2)CC1)c1ccccc1 | 0.7 nM |  |  |  | 
23 | CCCNC(=O)NC1CCN(c2ncnc3c2nc(-c2ccccc2Cl)n3-c2ccc(Cl)cc2)CC1 |  | 153 nM | 28 nM | 5 | 
24 | CC(=O)N1CCC[C@H](Nc2ncnc3c2nc(-c2ccccc2Cl)n3-c2ccc(Cl)cc2)C1 | 4450 nM |  |  |  | 
25 | CCCNC(=O)NC1(c2ccccc2)CCN(c2ncnc3c2nc(-c2ccccc2Cl)n3-c2ccc(Cl)cc2)CC1 | 99 nM | 7780 nM | 220 nM | 35 | 
26 | O=S(=O)(NC1CCN(c2ncnc3c2nc(-c2ccccc2Cl)n3-c2ccc(Cl)cc2)CC1)c1ccccc1 | 0.3 nM | 5860 nM | 1.2 nM | 4890 | 
27 | NC1(c2ccccc2)CCN(c2ncnc3c2nc(-c2ccccc2Cl)n3-c2ccc(Cl)cc2)CC1 |  | 1660 nM | 11 nM | 151 | permeability (MDCK): < 1%
